Screening results deposited in PubChem by several laboratories.
PMI act satM6P: human PMI activators, high substrate, primary screen, biochemical, fluorescence intensity, near-saturating mannose 6-phosphate | coupled PMI enzyme assay, resazurin fluorescence, 20 min; hits give high values; 1 = untreated enzyme, 0 = substrate-free blank | activation factor at 20 µM | hit rate 0.34% among 190,000 | AID 1216, 2008;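 active means activation factor of 2 or more at 20 µM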
Target sequence (P34949 whole entry, looked up): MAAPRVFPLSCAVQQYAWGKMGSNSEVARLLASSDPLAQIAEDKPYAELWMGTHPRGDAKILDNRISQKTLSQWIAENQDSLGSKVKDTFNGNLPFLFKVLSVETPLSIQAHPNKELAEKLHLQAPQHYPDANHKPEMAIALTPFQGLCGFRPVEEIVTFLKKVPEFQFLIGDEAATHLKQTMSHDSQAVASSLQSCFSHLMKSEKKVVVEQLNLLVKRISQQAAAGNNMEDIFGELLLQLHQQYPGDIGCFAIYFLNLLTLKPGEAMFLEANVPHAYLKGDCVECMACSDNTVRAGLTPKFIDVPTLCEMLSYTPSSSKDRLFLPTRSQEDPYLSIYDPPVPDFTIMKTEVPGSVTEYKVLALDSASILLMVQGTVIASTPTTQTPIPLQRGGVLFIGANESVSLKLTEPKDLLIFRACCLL
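Test system: human PMI in coupled enzyme assay; Input: PMI at 15 ng/mL final; Medium: HEPES buffer, pH 7.4; Schedule: 20 min incubation at room temperature; Technique: resorufin fluorescence at Ex 544/Em 590 nm; Compound: 20 µM single dose; Probe or stimulus: Near-saturating mannose-6-phosphate, 1.0 mM.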
Lmaj promast: Leishmania major promastigote growth inhibition, primary screen; Leishmania major promastigotes, resazurin fluorescence viability; inhibition, % at 10 µM; hit rate 9% among 200,000; AID 1063, 2008; in the data active means inhibition above about 50%;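 further: promastigotes grown with compound for 44 hours at 28 °C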
Diaphorase act: compounds boosting diaphorase resazurin reduction – biochemical, uHTS, resorufin fluorescence, counter-screen for diaphorase-coupled primary assays, primary screen | hit rate 0.005% among 190,000 | Diaphorase/resazurin coupled assay, 16 min; hits give high values; 1 = vehicle wells, 0 = NADH-free wells | activation factor at 20 µM;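 active means diaphorase activity raised at least twofold by the compound at 20 µM; inactive means activation factor below 2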
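Material: purified diaphorase enzyme from Clostridium kluyveri / Medium: HEPES pH 7.4 buffer with MgCl2 and Tween 20 / Schedule: enzyme reaction of 16 min at room temperature / Measured by: resorufin fluorescence, excitation 544 nm, emission 590 nm / Evaluation: rise in resorufin formation, marking diaphorase activation or chemical reduction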
PMI act: activators of human PMI, primary screen, biochemical, fluorescence intensity, near-Km mannose 6-phosphate; Mannose-6-phosphate isomerase (Homo sapiens), P34949; purified human PMI, coupled resazurin fluorescence, 20 min; hits give high values; 1 = vehicle control, 0 substrate-free wells; activation factor at 20 µM; hit rate 0.005% among 190,000;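 active means activation factor of 2 or more at 20 µM, relative to plate controls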
WT yeast gro inh: growth inhibition of WT strain, primary screen, mitochondrial fusion inhibitor project, WT and mutant strains, chemical genetic. AID 1362, 2008. hit rate 2.1% among 190,000. inhibition, % at 10 µM. mitochondrial fusion phenotypic screen; in the data active means inhibition above about 58%; tested in S. cerevisiae
Large screens that a line does not name were inactive. Rows were chosen to be rich in hits. Some 10% of all compounds tested hit in one or more screens of this group.

O=C(Cn1cncn1)NCc1cc(F)ccc1F	none
C=CCn1c(NC(C)c2cc(Cl)ccc2O)nc2ccccc21 (centres undefined)	Lmaj promast 96
Cc1c2c(n3c(nc4ccccc43)c1C#N)N(c1ccccc1)CC2	Lmaj promast 52.6
C=CCNC1=C(Cl)C(=O)N(c2cccc(Cl)c2Cl)C1=O	WT yeast gro inh 64.4
Cc1ccc(NC(=O)CN(C)C(=O)c2ccc(Cl)c([N+](=O)[O-])c2)cc1	none
O=[N+]([O-])c1nn(-c2ccc3c(c2)OCCO3)n(O)c1=Nc1ccccc1	Lmaj promast 97
Cc1nn(-c2ccccc2)c2c1C(c1ccc(Br)s1)C(C#N)=C(N)O2 (centres undefined)	Lmaj promast 81
CCCN1CCN(C(=S)Nc2ccc([N+](=O)[O-])cc2)CC1	none
CCNC(=S)N1CCN(Cc2ccc3c(c2)OCO3)CC1	none
CC(C)NC(=O)C1CCN(C2CCN(CC3CC=CCC3)CC2)CC1 (centres undefined)	none (no result: PMI act satM6P, Diaphorase act, PMI act)
Cc1ccc(NP(=O)(c2ccc(N(C)C)cc2NC(=O)c2cccs2)N2CCOCC2)cc1 (centres undefined)	none
OC(COc1c(Br)cc(Br)cc1Br)CN1CCOCC1 (centres undefined)	Lmaj promast 79.1
Cc1ccc(NC(=O)N2CCN(Cc3ccc4c(c3)OCO4)CC2)cc1	none
O=C1CCCN1CCCN=c1c([N+](=O)[O-])nn(-c2ccc(Cl)cc2)n1O	Lmaj promast 73
CC(NC(=O)c1ccc(C23CC4CC(CC(C4)C2)C3)cc1)C(=O)O (centres undefined)	none
CCOC(=O)C1CCCN(C(=S)Nc2ccc(OC)cc2)C1 (centres undefined)	none
CCOc1ccccc1OCCn1ncc2ccc(OC)c(OC)c2c1=O	none
CCn1cc(C(=O)Nc2ccc3c(c2)OCCO3)c2cc(OC)c(OC)cc2c1=O	Lmaj promast 51.3
N#Cc1c(N)nc2c(c1N)CC(CCl)O2 (centres undefined)	Lmaj promast 57
CCOc1ccc(Nc2nc(N3CCCC3)nc(N3CCN(c4ccc(OC)cc4)CC3)n2)cc1	Lmaj promast 54.9
CCOC(=O)c1cnc2ccccc2c1NCCO	none
CCOc1ccccc1C(=O)N/N=C/c1cccc2cccnc12	none
COc1ccc(NC(=O)c2ccccn2)cc1	none
CCOc1ccc(NC(=S)NCCN2CCN(Cc3ccccc3)CC2)cc1	none
CCOc1ccc(OCCN(C)Cc2ccccc2)cc1	Lmaj promast 93
COC(=O)c1cc(C(=O)N2CCN(c3cccc(Cl)c3)CC2)cc([N+](=O)[O-])c1	Lmaj promast 50.2
O=C(C1CCN(Cc2cc(Cl)ccc2O)CC1)N1CCN(Cc2ccccc2)CC1	Lmaj promast 99.8
Cc1nn(Cc2ccccc2)c2c1C(c1ccncc1)C(C#N)=C(N)O2 (centres undefined)	none (no result: Lmaj promast)
Cc1ccc(NC(=O)CN(c2ccc(Cl)cc2)S(=O)(=O)c2cc([N+](=O)[O-])ccc2Cl)c(C)c1	Lmaj promast 98
CC(Nc1cc(N2CCNCC2)ccc1[N+](=O)[O-])c1ccccc1 (centres undefined)	Lmaj promast 99.6
COCCN(C(=S)Nc1ccc(C(C)C)cc1)C(C)c1cccs1 (centres undefined)	WT yeast gro inh 63
Nc1nc2c(Cl)ccc(Cl)c2s1	none
COC(=O)c1ccc(CN2CCC(CO)(Cc3cccc(OC)c3)CC2)cc1	Lmaj promast 83 (no result: PMI act satM6P, Diaphorase act, PMI act)
CN(C)CCOCCOc1ccccc1-c1ccccc1	Lmaj promast 81
CC(C)(C)N(Cc1ccccc1)C(=O)COC(=O)Cn1cnc2ccccc2c1=O	none
O=C(O)C1=C[C@H](C2CC2)C[C@H](OCCCCO)O1	none
COc1cccc(-c2nn(-c3ccccc3)cc2CN(C)C(C)c2ccon2)c1 (centres undefined)	none
Cc1cc(C)c2c(N)c3cccc(C)c3nc2n1	Lmaj promast 100.4
CCn1nnnc1-c1ccc(OC)c(S(=O)(=O)NCc2ccccc2)c1	none (no result: WT yeast gro inh)
Cc1ccc(-c2nnc3n2CCCCC3)cc1	WT yeast gro inh 73.8
Cc1ccc(/C=C/C(O)=C2/C(=O)N(C)C3(C)CC2c2ccccc2O3)cc1 (centres undefined)	Lmaj promast 78.7
Cc1ccc(N(C(=O)c2snc(C(N)=O)c2N)C(C(=O)NCCC(C)C)c2ccco2)cc1 (centres undefined)	Lmaj promast 65
COc1ccc(NC(=O)c2cccc(S(=O)(=O)N(C)c3ccccc3)c2)cn1	Lmaj promast 72
Cc1[nH]c2ccccc2c1C(=O)C(=O)N1CCCc2ccccc21	none
O=C(NC1(C(F)(F)F)N=C2SCCN2C1=O)c1ccccc1 (centres undefined)	none
CC(C)C(c1nnnn1C1CCCCC1)N1CCc2ccccc2C1 (centres undefined)	Lmaj promast 67
Cc1ccc(Nc2cc(C)nc(N3CCOCC3)n2)c(C)c1	Lmaj promast 76
Cc1ccccc1Cn1c(C(=O)OC(C)C)cc2c1ccn2C	none
O=C(c1ccc(Cl)cc1)[C@@H]1[C@@H]2C(=O)N(c3cccc4ccccc34)C(=O)[C@@H]2C2c3ccccc3C=NN21 (some centres undefined)	none
C=CCNCCOc1c(C)cc(C)cc1Cl	none
O=C(NC(Cc1ccccc1)C(=O)NC(Cc1ccccc1)C(=O)O)c1ccccc1 (centres undefined)	Lmaj promast 57
Cc1nn(C)cc1/C=N\NC(=O)c1ccc2c(c1)c(C)c(C)n2Cc1ccccc1	none
Cn1c(CN2CCN(C(=O)c3ccccc3)CC2)nc2cc([N+](=O)[O-])ccc21	Lmaj promast 51
Cc1cc(C)c(C)c(S(=O)(=O)N2CCN(CC(=O)c3c(N)n(Cc4ccccc4)c(=O)n(C)c3=O)CC2)c1C	Lmaj promast 99.3
Cc1ccc2nc(NC(=O)c3ccccn3)sc2c1	Lmaj promast 98
Cc1ccc(C(=O)N2CC(C)OC(C)C2)cc1[N+](=O)[O-] (centres undefined)	none
O=S1(=O)CCC(NC(=S)SCCOc2ccccc2)C1 (centres undefined)	Lmaj promast 92.2
CCc1nnc(NC(=O)CN2C(=O)/C(=C/c3cc(OC)c(OC)c(OC)c3)SC2=S)s1	none
CCOC(=O)c1cnc2ccc(Cl)cc2c1NCCN(C)C	none
O=[N+]([O-])c1ccc(OCCN2CCNCC2)cc1	Lmaj promast 99
CCCc1ccccc1OCCNC(=O)c1cc(=O)n(C)c(=O)n1C	none
CN1CCN(c2ccc(NC(=O)c3ccc4c(c3)OCO4)cc2)CC1	none
CC(C)CCN1CCN(Cc2cccc(-n3cccn3)c2)CC1CCO (centres undefined)	Lmaj promast 83
O=C(CCc1ccccc1)Nc1ccccc1	none (no result: PMI act satM6P, Diaphorase act, PMI act)
CCSc1nnc(NC(=O)[C@@H](NC(=O)c2cc(OC)cc(OC)c2)C(C)C)s1	none
